Data from ChEMBL document CHEMBL3351381, “Synthesis, structure-activity relationship studies, and antibacterial evaluation of 4-chromanones and chalcones, as well as olympicin A and derivatives” (J Med Chem, 2014).
Values after ≈ are worked out from the molar mass of the structure shown. Active and inactive are the calls of the source. The calls are words filed in the database; no cut-off is given here.

Legend:
Klebsiella pneumoniae = experiment: Antimicrobial activity against Klebsiella pneumoniae ATCC 33495 at >200 ug/ml by microbroth dilution method; format: functional
[1] = Inhibition of Escherichia coli topoisomerase 4 assessed as inhibition of decatenation of catenated kinetoplast DNA after 30 mins by electrophoretic analysis
Staphylococcus aureus [2] = experiment: Antimicrobial activity against methicillin-sensitive Staphylococcus aureus ATCC 29213 by microbroth dilution method; format: functional
Vero = experiment: Cytotoxicity against african green monkey Vero cells assessed as reduction in cell viability by MTT assay; format: cell-based; conditions: Chlorocebus sabaeus
In short: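 Vero kidney epithelial cells (ATCC CCL-81) in DMEM/10% FBS, trypsinized, seeded near 10% confluence, left overnight to adhere; medium swapped for DMEM/FBS with 2-fold serial compound dilutions.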

Enterococcus faecalis = experiment: Antimicrobial activity against Enterococcus faecalis ATCC 33186 by microbroth dilution method; format: functional
Staphylococcus aureus [3] = experiment: Bactericidal activity against Staphylococcus aureus Newman assessed as log reduction in bacterial cell count at 4 times MIC at 6 hrs by time-kill assay relative to control; format: functional
[4] = Solubility of the compound in DMEM/FBS medium; format: physicochemical
In short: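 Solubility limit estimated from 2-fold serial dilutions in DMEM with 5% FBS kept overnight at 37 °C; highest concentration with no visible precipitate taken.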

[5] = Inhibition of purified recombinant Escherichia coli topoisomerase 1 assessed as relaxation of supercoiled plasmid DNA after 30 mins by electrophoretic analysis
[6] = tested on: Mycobacterium tuberculosis; experiment: Antimicrobial activity against Mycobacterium tuberculosis H37Rv by microbroth dilution method; format: functional
Staphylococcus aureus [7] = experiment: Antimicrobial activity against methicillin-resistant Staphylococcus aureus NRS 70 by microbroth dilution method; format: functional
[8] = Selectivity index, ratio of CC50 for african green monkey Vero cells to IC50 for methicillin-resistant Staphylococcus aureus NRS 70; format: functional
In short: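 Vero kidney epithelial cells were grown in DMEM/10% FBS, trypsinized, seeded at about 10% confluence and left overnight to adhere. They were then exposed to 2-fold serial compound dilutions in DMEM/FBS, and viability was read by MTT after overnight solubilization. SI = cytotoxic IC50 divided by MIC against MRSA.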

Escherichia coli [9] = experiment: Antimicrobial activity against tolC-deficient Escherichia coli by microbroth dilution method; format: functional
Escherichia coli [10] = experiment: Antimicrobial activity against Escherichia coli K-12 by microbroth dilution method; format: functional
Pseudomonas aeruginosa = experiment: Antimicrobial activity against Pseudomonas aeruginosa PAO1 at >200 ug/ml by microbroth dilution method; format: functional
Staphylococcus aureus [11] = experiment: Antimicrobial activity against Staphylococcus aureus Newman; format: functional
Staphylococcus aureus [12] = experiment: Bactericidal activity against Staphylococcus aureus Newman assessed as log reduction in bacterial cell count at MIC up to 24 hrs by time-kill assay relative to control; format: functional
Staphylococcus aureus [13] = experiment: Disruption of membrane potential in Staphylococcus aureus Newman assessed as […] at 4 times MIC using DiOC2(3) probe by fluorescence assay; format: functional
In short: (§1)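 S. aureus Newman grown to OD600nm ≈ 0.3 in Mueller–Hinton II, stained with DiOC2(3) and run on flow cytometry; red/green fluorescence ratio gives membrane potential. CCCP positive control, vancomycin negative control.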

Staphylococcus aureus [14] = experiment: Bactericidal activity against Staphylococcus aureus Newman assessed as log reduction in bacterial cell count at 4 times MIC up to 24 hrs by time-kill assay relative to control; format: functional
Staphylococcus aureus [15] = experiment: Disruption of membrane potential in Staphylococcus aureus Newman assessed as […] using DiOC2(3) probe by fluorescence assay; format: functional; in short: as §1
Staphylococcus aureus [16] = experiment: Bacteriostatic activity against Staphylococcus aureus Newman assessed as log reduction in bacterial cell count at 4 times MIC up to 24 hrs by time-kill assay relative to control; format: functional
DNA gyrase = DNA gyrase (Escherichia coli, UniProt P0AES4+P0AES6); experiment: Inhibition of Escherichia coli DNA gyrase assessed as supercoiled plasmid DNA formation after 30 mins by electrophoretic analysis; format: protein-complex assay

SMILES	MIC (Klebsiella pneumoniae)	IC50 [1]	MIC (Staphylococcus aureus [2])	IC50 (Vero)	MIC (Enterococcus faecalis)	solubility [4]	IC50 [5]	MIC [6]	MIC (Staphylococcus aureus [7])	Selectivity Index [8]	MIC (Escherichia coli [9])	MIC (Escherichia coli [10])	MIC (Pseudomonas aeruginosa)	MIC (Staphylococcus aureus [11])	Activity (Staphylococcus aureus [13])	Activity (Staphylococcus aureus [15])	also measured
C=CCOc1ccccc1/C=C/C(=O)c1ccc(O)cc1O	> 200 µg/mL	250 µM	6.25 µg/mL (≈ 21.1 µM)	21.2 µg/mL (≈ 71.5 µM)	12.5 µg/mL (≈ 42.2 µM)	> 200 µg/mL	> 500 µM	200 µg/mL (≈ 675 µM)	0.39 µg/mL (≈ 1.32 µM)	54.4	3.13 µg/mL (≈ 10.6 µM)	> 200 µg/mL	> 200 µg/mL				LCK (Staphylococcus aureus [3]): 6
CC1(C)C2CC=C(/C=C/C(=O)c3ccc(O)cc3O)C1C2 (centres undefined)	> 200 µg/mL	60 µM	1.56 µg/mL (≈ 5.49 µM)	6.9 µg/mL (≈ 24.3 µM)	3.13 µg/mL (≈ 11 µM)	> 200 µg/mL	> 500 µM	100 µg/mL (≈ 352 µM)	1.56 µg/mL (≈ 5.49 µM)	4.4	1.56 µg/mL (≈ 5.49 µM)	> 200 µg/mL	> 200 µg/mL	1.56 µg/mL (≈ 5.49 µM)	Active	Dose-dependent effect	LCK (Staphylococcus aureus [12]): 3; LCK (Staphylococcus aureus [14]): >6
O=C(/C=C/c1ccc(N2CCCCC2)cc1)c1ccc(O)cc1O	> 200 µg/mL	500 µM	3.13 µg/mL (≈ 9.68 µM)	16.7 µg/mL (≈ 51.6 µM)	25 µg/mL (≈ 77.3 µM)	100 µg/mL (≈ 309 µM)	> 500 µM	100 µg/mL (≈ 309 µM)	3.13 µg/mL (≈ 9.68 µM)	5.3	12.5 µg/mL (≈ 38.7 µM)	> 200 µg/mL	> 200 µg/mL		Active	Dose-dependent effect	LCK (Staphylococcus aureus [16]): <=3; IC50 (DNA gyrase): > 1000 µM
CN[C@H](CC(C)C)C(=O)N[C@H]1C(=O)N[C@@H](CC(N)=O)C(=O)N[C@H]2C(=O)N[C@H]3C(=O)N[C@H](C(=O)N[C@H](C(=O)O)c4cc(O)cc(O)c4-c4cc3ccc4O)[C@H](O)c3ccc(c(Cl)c3)Oc3cc2cc(c3O[C@@H]2O[C@H](CO)[C@@H](O)[C@H](O)[C@H]2O[C@H]2C[C@](C)(N)[C@H](O)[C@H](C)O2)Oc2ccc(cc2Cl)[C@H]1O [VANCOMYCIN]	> 200 µg/mL		0.39 µg/mL (≈ 0.269 µM)		0.78 µg/mL (≈ 0.538 µM)				< 0.2 µg/mL		100 µg/mL (≈ 69 µM)	100 µg/mL (≈ 69 µM)	> 200 µg/mL	0.8 µg/mL (≈ 0.552 µM)	inactive		
N#CC(C#N)=NNc1cccc(Cl)c1 [CARBONYL CYANIDE M-CHLOROPHENYLHYDRAZONE]														6.25 µg/mL (≈ 30.5 µM)			
